# Measurements reported in ChEMBL document CHEMBL4024775, “Quinazolinone-Based Anticancer Agents: Synthesis, Antiproliferative SAR, Antitubulin Activity, and Tubulin Co-crystal Structure” (J Med Chem, 2018).
# pIC50: −log10 of the molar value. Activity calls are given as the source filed them. The rule behind the calls is not given here.
# Legend:
# DU-145 = assay: Antiproliferative activity against human DU145 cells after 96 hrs by WST-1 cell proliferation assay; assay type: functional; conditions: DU-145, 96 h
# How it was run: (§1)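 Cells kept in RPMI-1640 with 10% FBS, penicillin and streptomycin at 37 °C, 5% CO2. Seeded at 5000 cells/well and exposed to 10-9–10-4 M compound or vehicle for 96 h. Live cells were read by WST-1. Viability was taken as percent of mean control and used to derive GI50. Triplicate experiments, mean values.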
# MDA-MB-231 [1] = assay: Antiproliferative activity against human MDA-MB-231 cells after 96 hrs by WST-1 cell proliferation assay; assay type: functional; conditions: MDA-MB-231, 96 h; how it was run: as §1
# [2] = Inhibition of bovine brain tubulin polymerization preincubated for 15 mins followed by GTP addition measured after 20 mins by spectrophotometric analysis; parameters: species or system Bos taurus
# How it was run: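 Bovine brain tubulin 1.0 mg/mL (10 µM) was preincubated without GTP with varied compound concentrations for 15 min at 30 °C, then chilled and given GTP (0.4 mM final). After a 0 °C baseline, turbidity rise was followed for 20 min after a jump to 30 °C. IC50 is the concentration that halves the turbidity increase.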
# Bos taurus = organism: Bos taurus; assay: Inhibition of [3H]colchicine binding to bovine brain tubulin at 5 uM after 10 mins by DEAE-cellulose filter method relative to control
# How it was run: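 Bovine brain tubulin 0.1 mg/mL (1.0 µM) with 5.0 µM [3H]colchicine and inhibitor at 5.0 µM, incubated 10 min at 37 °C. CA-4 served as comparator.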
# [3] = molecular target: T1, Steryl-sulfatase (Homo sapiens) (UniProt P08842); assay: Inhibition of STS in human JEG3 cells at 100 uM using [6,7-3H]E1S as substrate after 3 hrs by liquid scintillation spectrometry; assay type: cell-based
# T1 sequence (whole entry): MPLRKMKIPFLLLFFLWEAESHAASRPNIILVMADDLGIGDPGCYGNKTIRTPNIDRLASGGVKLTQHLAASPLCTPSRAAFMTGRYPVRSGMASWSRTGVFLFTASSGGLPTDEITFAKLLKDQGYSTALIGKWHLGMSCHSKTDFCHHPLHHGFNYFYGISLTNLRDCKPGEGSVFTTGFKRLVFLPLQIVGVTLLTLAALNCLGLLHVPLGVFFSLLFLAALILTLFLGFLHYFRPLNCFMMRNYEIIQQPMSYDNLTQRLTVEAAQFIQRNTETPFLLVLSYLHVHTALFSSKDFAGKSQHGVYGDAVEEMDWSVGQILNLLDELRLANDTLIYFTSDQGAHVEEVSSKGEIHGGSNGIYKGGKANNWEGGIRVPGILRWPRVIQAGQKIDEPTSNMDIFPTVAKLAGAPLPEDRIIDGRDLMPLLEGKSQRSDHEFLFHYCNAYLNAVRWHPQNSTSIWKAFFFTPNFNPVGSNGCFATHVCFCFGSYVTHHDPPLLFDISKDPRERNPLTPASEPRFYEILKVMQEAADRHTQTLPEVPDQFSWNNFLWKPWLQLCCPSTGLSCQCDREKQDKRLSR
# How it was run: (§2)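 JEG-3 cells were lysed in RIPA buffer and protein measured by BCA. Lysate (50 µg protein) was incubated 3 h in PBS with [6,7-3H]E1S at 20 µM final (unlabeled E1S added), with or without inhibitor. [4-14C]E1 tracked procedural losses. E1 was separated by toluene partition and counted by scintillation. Activity taken as pmol E1/h/mg protein and expressed as percent inhibited.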
# [4] = molecular target: T1, Steryl-sulfatase (Homo sapiens); assay: Inhibition of STS in human JEG3 cells at 10 uM using [6,7-3H]E1S as substrate after 3 hrs by liquid scintillation spectrometry; assay type: cell-based; how it was run: as §2
# RPMI-8226 [5] = assay: Antitumor activity against human RPMI8226 cell lines xenografted in NCr-nude mouse assessed as tumor growth inhibition at 20 mg/kg, po for 28 days measured on day 53; assay type: functional; conditions: RPMI-8226, po, read-out: TGI
# How it was run: (§3)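 Female NCr-nude mice, 4-6 weeks old. 6 x 10^6 tumor cells mixed with an equal volume of Matrigel were implanted subcutaneously in the left flank. At about 100 mm3, mice were randomized into 3 groups of 6. Oral vehicle or compound given for 28 days. Tumor weight estimated as (w2 x l)/2 and read at day 53, 18 days after dosing ended.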
# RPMI-8226 [6] = assay: Antitumor activity against human RPMI8226 cell lines xenografted in NCr-nude mouse assessed as tumor growth inhibition at 40 mg/kg, po for 28 days measured on day 53; assay type: functional; conditions: RPMI-8226, po, read-out: TGI; how it was run: as §3
# MDA-MB-231 [7] = assay: Antiproliferative activity against human MDA-MB-231 cells after 48 hrs by MTT assay; assay type: functional; conditions: MDA-MB-231, 48 h
GI50 (DU-145) [µM],GI50 (MDA-MB-231 [1]) [µM],inhibition [3],SMILES,also measured
> 100,> 100,,COc1cc2c(cc1O)NC(=O)N(Cc1ccccc1F)C2,
81,> 100,,COc1cc2c(cc1O)NC(=O)N(Cc1cccc(Cl)c1)C2,
> 100,> 100,,COc1cc2c(cc1O)NC(=O)N(Cc1ccccc1C)C2,
0.05,0.05,inactive,COc1ccc(OC)c(CN2Cc3cc(OC)c(OS(N)(=O)=O)cc3NC2=O)c1,pIC50 [2]: 5.60; inhibition (Bos taurus): 61%
0.3,0.2,70 to 80%,COc1ccccc1CN1Cc2cc(OC)c(OS(N)(=O)=O)cc2NC1=O,pIC50 [2]: 5.60; inhibition (Bos taurus): 55%; inhibition [4]: Active; inhibition in vivo at 20 mg/kg (RPMI-8226 [5]): 27%; inhibition in vivo at 40 mg/kg (RPMI-8226 [6]): 31%
> 100,> 100,inactive,COc1ccc(CN2Cc3cc(OC)c(OS(N)(=O)=O)cc3NC2=O)cc1,
0.5,0.2,70 to 80%,COc1cc2c(cc1OS(N)(=O)=O)NC(=O)N(Cc1ccccc1Cl)C2,pIC50 [2]: 5.30; inhibition (Bos taurus): 43%; inhibition [4]: Active
0.8,0.4,inactive,COc1cc2c(cc1OS(N)(=O)=O)NC(=O)N(Cc1cccc(OC)c1OC)C2,pIC50 [2]: 5.07
33,34,,COc1cccc(CN2Cc3cc(OC)c(OS(N)(=O)=O)cc3NC2=O)c1,
,,Active,COc1cc(CN2CCc3cc(O)ccc3C2)cc(OC)c1OC,
,,Active,COc1cc2c(cc1O)CCN(Cc1cc(Br)c(OC)c(OC)c1)C2,
2.2,5.7,,COc1cc2c(cc1O)NC(=O)N(Cc1ccccc1OC)C2,
> 100,> 100,,COc1cccc(CN2Cc3cc(OC)c(O)cc3NC2=O)c1,
4.8,4.5,20 to 25%,COc1cc2c(cc1OS(N)(=O)=O)NC(=O)N(Cc1ccccc1F)C2,
5.6,5,,COc1cc2c(cc1O)NC(=O)N(Cc1ccccc1Cl)C2,
> 100,> 100,inactive,COc1cc2c(cc1OS(N)(=O)=O)NC(=O)N(Cc1ccccc1)C2,
0.1,0.1,inactive,COc1cc2c(cc1OS(N)(=O)=O)NC(=O)N(Cc1cc(OC)c(OC)c(OC)c1)C2,pIC50 [2]: 5.25
,,,COc1ccc(/C=C\c2cc(OC)c(OC)c(OC)c2)cc1O [COMBRETASTATIN A4],GI50 (MDA-MB-231 [7]): 45 nM
60,7.4,20 to 25%,COc1cc2c(cc1OS(N)(=O)=O)NC(=O)N(Cc1ccccc1C)C2,
,,Active,CCc1cc2c(cc1OS(N)(=O)=O)CCN(Cc1cc(Br)c(OC)c(OC)c1)C2,
,,Active,CCc1cc2c(cc1OS(N)(=O)=O)CCN(Cc1cc(OC)c(OC)c(OC)c1)C2,
8.4,9.3,,COc1cc2c(cc1O)NC(=O)N(Cc1cc(OC)c(OC)c(OC)c1)C2,
> 100,> 100,,COc1cc2c(cc1O)NC(=O)N(Cc1ccccc1)C2,
3.2,2.2,70 to 80%,COc1cc2c(cc1OS(N)(=O)=O)NC(=O)N(Cc1cccc(Cl)c1)C2,inhibition [4]: Active
,,Active,COc1cc(CN2CCc3cc(OS(N)(=O)=O)ccc3C2)cc(OC)c1OC,
> 100,> 100,,COc1ccc(CN2Cc3cc(OC)c(O)cc3NC2=O)cc1,
8.5,8.3,,COc1cc2c(cc1O)NC(=O)N(Cc1cccc(OC)c1OC)C2,
1.5,2.3,inactive,COc1ccc(OC)c(CN2Cc3cc(OC)c(O)cc3NC2=O)c1,

SMILES,GI50 (DU-145) [µM],GI50 (MDA-MB-231 [1]) [µM],inhibition [3],also measured
COc1cc2c(cc1OS(N)(=O)=O)CCN(Cc1cc(Br)c(OC)c(OC)c1)C2,,,45%,
